According to ChEMBL document CHEMBL1154546, “Synthesis of 5- and 6-substituted 2-(4-dimethylaminophenyl)-1,3-benzoxazoles and their in vitro and in vivo evaluation as imaging agents for amyloid plaque” (Bioorg Med Chem Lett, 2009):
Active and inactive are the calls of the source.

target: not listed separately; experiment: Displacement of [3H]BTA1 from amyloid beta (1 to 40) peptide by […]; settings: not given

Structure (SMILES) | Ki [nM]
Cc1cccc(C(=O)Nc2ccc3nc(-c4ccc(N(C)C)cc4)oc3c2)c1 | 31.5
CN(C)c1ccc(-c2nc3cc(NC(=O)c4ccccc4)ccc3o2)cc1 | 12
COc1cc(C(=O)Nc2ccc3nc(-c4ccc(N(C)C)cc4)oc3c2)cc(OC)c1OC | 628
CN(C)c1ccc(-c2nc3ccc(NC(=O)c4ccc(I)cc4)cc3o2)cc1 | 60.1
Cc1cccc(C(=O)Nc2ccc3oc(-c4ccc(N(C)C)cc4)nc3c2)c1 | 13.4
Cc1ccc(C(=O)Nc2ccc3oc(-c4ccc(N(C)C)cc4)nc3c2)cc1 | 13.2
Cc1ccccc1C(=O)Nc1ccc2nc(-c3ccc(N(C)C)cc3)oc2c1 | 112
CN(C)c1ccc(-c2nc3ccc(NC(=O)c4ccc5c(c4)OCO5)cc3o2)cc1 | 19.7
CN(C)c1ccc(-c2nc3cc(NC(=O)c4ccc(I)cc4)ccc3o2)cc1 | 9.3

Second part, the molecule after the results:

Ki [nM] | Structure (SMILES)
86 | Cc1ccc(C(=O)Nc2ccc3nc(-c4ccc(N(C)C)cc4)oc3c2)cc1
18.9 | Cc1ccccc1C(=O)Nc1ccc2oc(-c3ccc(N(C)C)cc3)nc2c1
26 | CN(C)c1ccc(-c2nc3ccc(NC(=O)c4ccccc4)cc3o2)cc1
109 | COc1cc(C(=O)Nc2ccc3oc(-c4ccc(N(C)C)cc4)nc3c2)cc(OC)c1OC
17.2 | CN(C)c1ccc(-c2nc3cc(NC(=O)c4ccc5c(c4)OCO5)ccc3o2)cc1

test system: Papio anubis; experiment: In vivo binding affinity to amyloid beta (1 to 40) peptide in ovariectomized baboon by SPECT imaging; format: functional, organism-based; settings: tested as the 123I-labelled form
In short: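 Nonhuman primate fasted 18-24 h, immobilized with ketamine (10 mg/kg i.m.) plus glycopyrrolate (10 μg/kg i.m.) 2 h before study, intubated, kept on 2.5% isoflurane, vitals checked every 15 min. 123I tracer (3.2 mCi in 8 mL, ethanol/saline) injected. Continuous brain-dedicated SPECT at 159 keV for 1 h. Reconstruction used ramp plus Butterworth filter (cutoff 0.65 cm-1).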

Structure (SMILES) | Activity
CN(C)c1ccc(-c2nc3cc(NC(=O)c4ccc(I)cc4)ccc3o2)cc1 | inactive
